Experimental findings from ChEMBL document CHEMBL1126073, “Synthesis of carbon-11 labeled iodinated cocaine derivatives and their distribution in baboon brain measured using positron emission tomography” (J Med Chem, 1992) are described below.

Series [1] is described as follows: Percentage of tracer or metabolite(EME) in baboon plasma at 5 min after injection of the compound. It is filed as ADME, cell-free. As to conditions: cercopithecidae. In short, it runs like this: (§1)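 Arterial baboon plasma taken 1, 5, 10 and 30 min after injection of 11C tracer. 0.2 mL plasma in 1 mL acetonitrile, sonicated, centrifuged. Supernatant run on silica HPLC with acetonitrile/0.004 M (NH4)2HPO4 70/30 plus unlabelled carrier. Unchanged tracer, EME and void-volume acidic 11C measured as fractions of total. [11C]CO2 measured separately by volatilization assay. Mean of two experiments.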

The nature of series [2]: Percentage of tracer or metabolite (CO2) in baboon plasma at 10 min after injection of the compound. The class given is ADME, cell-free. To be noted: cercopithecidae. An outline of the steps:
as §1

The nature of series [3]: Percentage of tracer or metabolite (acid metabolites) in baboon plasma at 30 min after injection of the compound. It is filed as ADME, cell-free. To be noted: cercopithecidae, 0.5 h. In short, it runs like this: as §1
The nature of series [4]: Percentage of tracer or metabolite (unchanged) in baboon plasma at 10 min after injection of the compound. The class given is ADME, cell-free. As to conditions: cercopithecidae. An outline of the steps: as §1
Series [5] is described as follows: Percentage of tracer or metabolite (CO2) in baboon plasma at 30 min after injection of the compound. It is filed as ADME, cell-free. As to conditions: cercopithecidae, 0.5 h. An outline of the steps:
as §1

For series [6], the system named is Monkey. As to the kind of experiment: (§2) Baboon plasma free fraction. To be noted: Cercopithecidae. The class given is functional, organism-based. An outline of the steps: (§3)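 Free fraction by ultrafiltration: 11C-labelled compound added to 0.18 mL baboon plasma plus 0.02 mL 100 mM sodium phosphate pH 7.4 with 1 μg physostigmine (esterase block). Incubated 15 min at room temperature, vortexed every 5 min, centrifugal filter spun 5 min. Value = 11C concentration in ultrafiltrate / concentration in incubation mixture.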

Series [7] concerns the target Sodium-dependent dopamine transporter (Rattus norvegicus, UniProt P23977). The series can be described thus: Concentration inhibiting [3H]cocaine binding site to rat striatal membranes. An outline of the steps:
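Rat striatal membranes prepared in ice-cold 320 mM sucrose with 10 mM NaH2PO4, pH 7.45 (1000g 3 min, then 30000g 30 min pellet). About 0.25 mg protein incubated at room temperature for 20 min with 2 nM [3H]cocaine, inhibitors 6 nM to 20 μM. Filtration through polyethylenimine-soaked glass-fibre filters, ice-cold wash, liquid scintillation counting.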

Series [8] is described as follows: Percentage of tracer or metabolite (unchanged) in baboon plasma at 30 min after injection of the compound. The class given is ADME, cell-free. To be noted: cercopithecidae, 0.5 h. In short, it runs like this: as §1
Series [9] can be described thus: Percentage of tracer or metabolite (acid metabolites) in baboon plasma at 5 min after injection of the compound. It is filed as ADME, cell-free. To be noted: cercopithecidae. An outline of the steps:
as §1

The nature of series [10]: Percentage of tracer or metabolite(EME) in baboon plasma at 30 min after injection of the compound. It is filed as ADME, cell-free. As to conditions: cercopithecidae, 0.5 h. An outline of the steps:
as §1

Series [11] in a line: Percentage of tracer or metabolite (CO2) in baboon plasma at 5 min after injection of the compound. The class given is ADME, cell-free. To be noted: cercopithecidae. An outline of the steps:
as §1

Series [12] can be described thus: Percentage of tracer or metabolite (unchanged) in baboon plasma at 1 min after injection of the compound. It is filed as ADME, cell-free. To be noted: cercopithecidae. In short, it runs like this: as §1
Series [13] in a line: Percentage of tracer or metabolite (CO2) in baboon plasma at 1 min after injection of the compound. The class given is ADME. As to conditions: cercopithecidae. An outline of the steps:
as §1

The test system of series [14] is Monkey. The series can be described thus: Peak striatal uptake in baboon expressed as percentage of injected dose per mL of tissue. It is filed as functional, Cercopithecidae, Striatum. An outline of the steps: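 Adult female baboons (n = 7, 14.2–18.5 kg), ketamine 10 mg/kg i.m. induction, then oxygen/nitrous oxide/isoflurane anaesthesia. 4.7–8.4 mCi of N-11C-methyl tracer injected intravenously per PET scan. Regional time-activity curves; peak striatal radioactivity expressed as percent of injected dose per mL of tissue.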

Series [15] can be described thus: Percentage of tracer or metabolite (acid metabolites) in baboon plasma at 10 min after injection of the compound. It is filed as ADME, cell-free. As to conditions: cercopithecidae. In short, it runs like this:
as §1

Series [16] in a line: Percentage unmetabolized in baboon plasma at 30 min after administration. The class given is functional, Cercopithecidae. In short, it runs like this: as §1
The nature of series [17]: Clearance from plasma(with matabolite-corrected plasma radioactivity-time integral) at 30 min after administration. It is filed as ADME, cell-free. To be noted: cercopithecidae, 0.5 h. In short, it runs like this:
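Anaesthetised baboons given 4.7–8.4 mCi 11C tracer. Automated arterial sampling for the first 2 min, then manual sampling. Plasma total radioactivity corrected for metabolites using two-component exponential fits to the metabolite fractions. Time-radioactivity integral to 30 min by cubic spline integration.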

Series [18] is described as follows: Percentage of tracer or metabolite (unchanged) in baboon plasma at 5 min after injection of the compound. The class given is ADME, cell-free. To be noted: cercopithecidae. In short, it runs like this:
as §1

A short description of series [19]: Percentage of tracer or metabolite(EME) in baboon plasma at 1 min after injection of the compound. The class given is ADME, cell-free. To be noted: cercopithecidae. In short, it runs like this: as §1
Series [20] can be described thus: Percentage of tracer or metabolite (acid metabolites) in baboon plasma at 1 min after injection of the compound. To be noted: cercopithecidae. It is filed as ADME, cell-free. In short, it runs like this:
as §1

The nature of series [21]: Percentage of tracer or metabolite(EME) in baboon plasma at 10 min after injection of the compound. It is filed as ADME, cell-free. As to conditions: cercopithecidae. An outline of the steps:
as §1

A short description of series [22]: as §2. It is filed as ADME, cell-free. As to conditions: cercopithecidae, read-out: Free fraction. In short, it runs like this:
as §3

Chain of Sodium-dependent dopamine transporter (P23977 whole entry): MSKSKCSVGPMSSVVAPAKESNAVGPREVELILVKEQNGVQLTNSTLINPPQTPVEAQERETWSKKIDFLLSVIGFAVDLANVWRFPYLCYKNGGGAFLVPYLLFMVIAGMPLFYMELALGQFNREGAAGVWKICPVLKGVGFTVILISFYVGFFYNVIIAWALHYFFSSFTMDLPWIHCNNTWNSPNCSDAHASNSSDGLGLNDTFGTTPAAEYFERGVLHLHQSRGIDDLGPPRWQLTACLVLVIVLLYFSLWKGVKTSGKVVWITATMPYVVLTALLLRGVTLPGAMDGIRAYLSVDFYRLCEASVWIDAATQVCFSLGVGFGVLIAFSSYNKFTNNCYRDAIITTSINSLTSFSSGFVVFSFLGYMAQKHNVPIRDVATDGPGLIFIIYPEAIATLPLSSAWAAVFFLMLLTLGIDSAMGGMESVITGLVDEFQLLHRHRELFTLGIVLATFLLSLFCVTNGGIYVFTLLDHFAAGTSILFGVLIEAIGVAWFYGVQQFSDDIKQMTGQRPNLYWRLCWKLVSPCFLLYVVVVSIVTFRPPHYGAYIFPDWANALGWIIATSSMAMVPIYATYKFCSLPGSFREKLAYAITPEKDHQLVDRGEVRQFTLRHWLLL

`COC(=O)C1C2CCC(C[C@@H]1OC(=O)c1ccccc1I)N2C` (stereo partly specified): the Tracer was determined as 0.2% in series [1]; 21% in [2]; 69% in series [3]; 48% in [4]; 29% in series [5]; 33% in series [8]. In addition, the Tracer was 15% in [9]; 0.2% in series [10]; 15% in [11]; 97% in series [12]; -7% in [13]; 52% in series [15]. In addition, the Tracer in [18] is on record as 79%; in [19] it was 0.3%; in [20] it was 0.02%; in series [21], 0.2%. Also, the Fu in series [6] was found to be 0.003%. Also, the 50% inhibitory concentration (IC50) in [7] came out at 350 nM. In series [14], this compound displayed a Peak striatal uptake of 0.01. Further, the Unmetabolized in series [16] is on record as 33%. Further, in series [17], the Plasma integral amounted to 6.1 uCi min ml-1.
Take `COC(=O)[C@H]1[C@@H](OC(=O)c2ccccc2)C[C@@H]2CC[C@H]1N2C` [COCAINE]: the Tracer turned out to be 13% in [1]; 37% in [2]; 60% in series [3]; 31% in [4]; 44% in series [5]; 17% in series [8]. For the same compound, the Tracer in series [9] is on record as 22%; in series [10], 12%; in series [11] it was 30%; in [12] it was 70%; in series [13], 6%; in [15], 38%. For the same compound, the Tracer is reported as 44% in series [18], 12% in series [19], 0.4% in series [20] and 11% in series [21]. The compound further returned a Peak striatal uptake in [14] of 0.06. Also, the fraction unbound in series [22] is 0.1. The same compound had an Unmetabolized in [16] of 17%. Besides, the Plasma integral in [17] is 2.1 uCi min ml-1.
Turning to `COC(=O)C1C2CCC(C[C@@H]1OC(=O)c1cccc(I)c1)N2C` (stereo partly specified), the Tracer in series [1] worked out at 3%; in series [2] it was 33%; in series [3], 51%; in series [4], 60%; in [5], 43%; in series [8], 36%. The Tracer in [9] came out at 18%; in series [10], 4%; in series [11], 17%; in series [12], 95%; in series [13], 3%; in [15] it was 35%. In addition, the Tracer in series [18] is given as 77%; in [19], 0.7%; in series [20] it was 0.4%; in [21] it was 1%. In series [14], the Peak striatal uptake was determined as 0.03. Also, the fraction unbound in [22] stood at 0.016. In [16], this compound yielded an Unmetabolized of 36%. In series [17], the Plasma integral came out at 2.8 uCi min ml-1.
On to `COC(=O)C1C2CCC(C[C@@H]1OC(=O)c1ccc(I)cc1)N2C` (stereo partly specified), for which the Tracer in [1] is listed as 2.5%; in series [2] it was 21%; in series [3], 71%; in [4], 48%; in series [5], 32%; in [8] it was 22%. Moreover, the Tracer in series [9] worked out at 17%; in series [10] it was 2.6%; in series [11] it was 7%; in series [12] it was 90%; in series [13], 1%; in [15], 45%. Further, the Tracer is given as 60% in [18], 1.5% in series [19], 0.5% in series [20] and 2% in series [21]. In [14], the Peak striatal uptake was found to be 0.04. Further, in series [22], the fraction unbound turned out to be 0.06. In addition, the Unmetabolized in series [16] is recorded as 22%. Moreover, in series [17], the Plasma integral was found to be 1.8 uCi min ml-1.
